Only some compounds are listed: those with a hit (about 3.5% of all), similar ones and a draw of the others.
Apaf-1 inh – human Apaf-1 inhibition; O14727; reconstituted apoptosome caspase-3 activity, DEVD-Rh110 fluorescence; inhibition, % at 20 µM; actives 0.71% (n = 330,000); AID 489030; active means inhibition of at least 40% at 20 µM
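Material: reconstituted apoptosome with Apaf-1, cytochrome c, caspase-9, procaspase-3, dATP. Technique: Rh110 fluorescence intensity. Buffer or medium: pH 7.5 Hepes buffer with CHAPS, BSA, DTT. Times: 30 min plus 50 min, RT.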
PAFAH1B3 FP inh – blocks human PAF acetylhydrolase 1B catalytic subunit 3; inhibition, % at 3.39 µM; actives 0.28% (n = 340,000); recombinant PAFAH1B3, FP-rhodamine probe, fluorescence polarization; Q15102;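 active means inhibition above the screen-wide average of all tested compounds plus 3 SD, cut at about 25% in these data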
PREPL inhibitor – inhibits the human prolyl oligopeptidase-like enzyme | recombinant PREPL, fluorescence polarization activity-based probe | AID 2751 | inhibition, % at 5.96 µM | actives 0.68% (n = 320,000); in the data active means inhibition above about 43%
pPAFAH inh – pPAFAH (human) enzyme inhibition; recombinant pPAFAH, FP-rhodamine probe fluorescence polarization; Q13093; actives 1.5% (n = 330,000); inhibition, % at 3.39 µM;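 active means inhibition above the mean inhibition across the screen plus 3 SD, cut at about 25% in these data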;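 further: inhibitors block binding of the rhodamine activity-based probe so polarization drops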
Target sequence (Q13093 whole entry, looked up): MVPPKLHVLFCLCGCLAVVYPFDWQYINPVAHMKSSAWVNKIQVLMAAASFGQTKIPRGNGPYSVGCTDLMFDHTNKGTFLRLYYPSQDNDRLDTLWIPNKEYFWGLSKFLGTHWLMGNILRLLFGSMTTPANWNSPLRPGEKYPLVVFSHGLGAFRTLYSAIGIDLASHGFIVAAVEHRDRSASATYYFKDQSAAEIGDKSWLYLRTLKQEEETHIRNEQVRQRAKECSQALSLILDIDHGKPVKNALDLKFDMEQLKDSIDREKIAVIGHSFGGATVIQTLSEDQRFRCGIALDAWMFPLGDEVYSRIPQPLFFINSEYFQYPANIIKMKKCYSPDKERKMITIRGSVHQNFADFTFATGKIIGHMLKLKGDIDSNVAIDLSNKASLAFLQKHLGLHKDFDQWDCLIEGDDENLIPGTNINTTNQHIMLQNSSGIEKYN
PAFAH2 FP inh – PAFAH2 (human) inhibition. Q99487. recombinant PAFAH2, FP-rhodamine activity probe, fluorescence polarization. inhibition, % at 3.39 µM. actives 0.99% (n = 340,000);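 active means inhibition above the mean over all tested compounds plus 3 SD, cut at about 30% in these data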;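 further: inhibitors block probe labeling of enzyme so polarization drops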
PAFAH1B2 inh – PAFAH1B2 (human) inhibition. P68402. recombinant PAFAH1B2, FP-rhodamine activity probe, fluorescence polarization. inhibition, % at 3.39 µM. actives 1.2% (n = 340,000). AID 492953;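 active means inhibition above the mean of all tested compounds plus 3 SD, cut at about 24% in these data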
PAFAH1B3 conf FP – confirmation of human PAFAH1B3 inhibitors; AID 493032; actives 30% (n = 390); inhibition, % at 3.39 µM; shares compounds with PAFAH1B3 FP inh; recombinant PAFAH1B3, FP-Rh activity-based probe, fluorescence polarization;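 active means average inhibition over triplicate runs above the hit cutoff set in the earlier primary screen, cut at about 25% in these data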
Of the large screens only hits and unclear results are named; the others gave an inactive call (follow-up assays come after a bar, where shown).

CCCCn1c(N)c(N(CCOC)C(=O)C2CCCN(C(=O)c3ccc(Cl)cc3)C2)c(=O)[nH]c1=O (centres undefined)	none
COc1ccc(OC)c(C2CC(=O)N3CN(c4ccccc4F)CSC3=C2C#N)c1 (centres undefined)	none
CS(=O)(=O)N1CCc2cc(-c3csc(NC(=O)Cc4cccs4)n3)ccc21	PAFAH1B3 FP inh 36.1 | PAFAH1B3 conf FP inactive
O=c1oc2cc(O)ccc2cc1-c1nc2c(s1)CCc1ccccc1-2	PAFAH1B3 FP inh 33 (no result: Apaf-1 inh) | PAFAH1B3 conf FP inactive
COc1ccccc1-c1nnc2n1N=C(c1ccc(O)c(O)c1)CS2	PAFAH1B3 FP inh 30 | PAFAH1B3 conf FP inactive
O=C1C(=NO)CCc2ccccc21	PAFAH1B3 FP inh 37.4 (no result: Apaf-1 inh, PREPL inhibitor, pPAFAH inh) | PAFAH1B3 conf FP inactive
Cc1cc(NC(=O)c2ccco2)sc1C	none
CCOc1ccc(-c2csc(/C(C#N)=C\c3ccc(O)c([N+](=O)[O-])c3)n2)cc1	PAFAH1B3 FP inh 35 | PAFAH1B3 conf FP inactive
N#Cc1ccc(CSc2nnc(NC(=O)C3CC(=O)N(c4ccc5c(c4)OCCO5)C3)s2)cc1 (centres undefined)	none
COc1cc(/C=C/C(=O)CC(=O)/C=C/c2ccc(O)c(OC)c2)ccc1O	PAFAH1B3 FP inh 25.9 | PAFAH1B3 conf FP inactive
Cc1cnc(C=NNC(N)=S)c2cccc(N)c12	PAFAH1B3 FP inh 34.4 (no result: Apaf-1 inh, PREPL inhibitor, pPAFAH inh) | PAFAH1B3 conf FP 51.4
Cc1nn(-c2ccc(F)cc2)c2nc(N)c(C#N)c(-c3ccc(O)c(O)c3)c12	PAFAH1B3 FP inh 36 (no result: PREPL inhibitor, pPAFAH inh) | PAFAH1B3 conf FP inactive
Cc1cc(-c2ccc([N+](=O)[O-])cc2)nc2ccccc12	none
Oc1ccccc1/C=N/n1c(COc2ccccc2)n[nH]c1=S	PAFAH1B3 FP inh 43.2 | PAFAH1B3 conf FP inactive
CC(C)=CCOc1ccc2c(C)c(CC(=O)N3C[C@H]4C[C@@H](C3)c3cccc(=O)n3C4)c(=O)oc2c1C	none
Cc1ccnc(NC(c2ccccn2)c2c(C)[nH]c3ccccc23)c1 (centres undefined)	none
CCc1nc2ccc(C(=O)N3CCN(CC)CC3)cc2nc1CC	PAFAH1B3 FP inh 27.7 | PAFAH1B3 conf FP inactive
O=C(/C=C/NNC(=O)c1ccccc1)c1ccc([N+](=O)[O-])cc1	PAFAH1B3 FP inh 28.6 | PAFAH1B3 conf FP inactive
COc1ccc2[nH]c3c4c(ccc3c2c1)C(=O)C=CC4=O	Apaf-1 inh 45.2, PAFAH1B3 FP inh 37.0 (no result: PREPL inhibitor, pPAFAH inh) | PAFAH1B3 conf FP inactive
COc1ccccc1NC(=S)NCCSc1ccc(Cl)cc1	none
C#CCOCCOCCOCCNc1nc(N2CCN(C(=O)[C@H]([C@@H](C)CC)n3cc(CCCN=C(N)N)nn3)CC2)nc(N2CCN(C(=O)[C@H](CCCCN)n3cc(CCCC)nn3)CC2)n1	none
COc1cc(NCCCNC(C)C)c2nccc(C)c2c1	PAFAH1B3 FP inh 40 (no result: Apaf-1 inh, PREPL inhibitor, pPAFAH inh) | PAFAH1B3 conf FP inactive
Cc1ccc(C2=NOC(=O)/C2=C\C=C\c2ccccc2)cc1	PAFAH1B3 FP inh 36 (no result: Apaf-1 inh, PREPL inhibitor, pPAFAH inh) | PAFAH1B3 conf FP 29
O=C(COC(=O)Cc1cccs1)NCC(=O)Nc1ccc(F)cc1	PAFAH1B3 FP inh 41.5 | PAFAH1B3 conf FP inactive
O=c1c(O[C@@H]2O[C@H](CO)C(O)C2O)c(-c2ccc(O)c(O)c2)oc2cc(O)cc(O)c12 (some centres undefined)	PAFAH1B3 FP inh 25.5 | PAFAH1B3 conf FP inactive
COc1cc(C(=O)OCC(=O)N2c3ccccc3NC(=O)C2(C)C)ccc1OCC(C)C	none
Cn1c2c(c3ccccc31)CCSC2=O	PAFAH1B3 FP inh 26.2 | PAFAH1B3 conf FP inactive
O=C(CN1C(=O)NC(Cc2c[nH]c3ccccc23)C1=O)NCC(F)(F)F (centres undefined)	none
Cc1ccc(N2C(=O)c3cccc4c([N+](=O)[O-])ccc(c34)C2=O)c2cccnc12	none
CSc1ncccc1C(=O)NC1CCCCCCC1	none
C=CCOc1ccc(Br)cc1/C=C1/SC(=Nc2ccc(C(=O)O)cc2)NC1=O	PAFAH1B3 FP inh 31.1 (no result: Apaf-1 inh, PREPL inhibitor, pPAFAH inh) | PAFAH1B3 conf FP inactive
CCc1cc(/C(Cc2csc(C)n2)=N/O)c(O)cc1O	PAFAH1B3 FP inh 29.0 | PAFAH1B3 conf FP inactive
COc1ccc(CCNC(=O)CSc2nc(=O)n3cccc(C)c3n2)cc1OC	none
O=C(OCn1nnc2ccccc2c1=O)c1cccnc1	none
COc1cc(OC)c(C(=O)Nc2ccc(S(=O)(=O)N3CCCCC3)cc2)cc1OC	PAFAH1B3 FP inh 29.9 | PAFAH1B3 conf FP inactive
O=c1oc(-c2ccc(O)c(O)c2)cc2cc(O)cc(O)c12	PAFAH1B3 FP inh 28 | PAFAH1B3 conf FP 28
COc1ccc(/C=N/NC(=O)c2ccc(-c3ccccc3)cc2)cc1O	none
CC(CNC1CCCCC1)OC(=O)c1ccc([N+](=O)[O-])cc1 (centres undefined)	none (no result: Apaf-1 inh, PREPL inhibitor, pPAFAH inh)
C[C@@H]1O[C@@H](O[C@H]2[C@H](O)[C@@H](O)[C@H](Oc3c(-c4ccc(O)c(O)c4)oc4cc(O)cc(O)c4c3=O)O[C@@H]2CO)[C@H](O)[C@H](O)[C@H]1O	none
